Reference: PubChem BioAssay AID373 (The Scripps Research Institute Molecular Screening Center, 2006)
Screen size: about 60,000 compounds; about 60 (0.1%) were called active.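 The calls were made as follows: active = activation above the screen-wide mean plus 3 SD (cut at about 4.5% in these data, passing the limit was not always enough); inactive = the rest, inconclusive results apart.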 The sample as a whole holds a higher share of actives than the screen did.

Molecular target: Sphingosine 1-phosphate receptor 3 (Homo sapiens) (UniProt Q99500)
Test: activators of S1P3 receptor signaling – cell-based, primary and confirmation, NFAT-BLA reporter, primary screen (AID 373)
Outline: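 Benchmarks: high control 1 µM S1P / System: stable CHO line with human S1P3, Gα16, NFAT-BLA reporter / Dosing: single compound concentration, 4.5 µM final / Timing: 4 h compound at 37 °C, 2 h substrate at RT / Measured by: FRET β-lactamase substrate fluorescence, excitation 405 nm, 460/535 nm emission ratio, background-subtracted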

[1] = S1P3 NFAT-BLA reporter cells, agonism, FRET ratio, at 4.5 µM, stronger effect = higher value, relative to 1 µM S1P, basal subtracted

Chain of Sphingosine 1-phosphate receptor 3 (Homo sapiens) (Q99500 whole entry, looked up): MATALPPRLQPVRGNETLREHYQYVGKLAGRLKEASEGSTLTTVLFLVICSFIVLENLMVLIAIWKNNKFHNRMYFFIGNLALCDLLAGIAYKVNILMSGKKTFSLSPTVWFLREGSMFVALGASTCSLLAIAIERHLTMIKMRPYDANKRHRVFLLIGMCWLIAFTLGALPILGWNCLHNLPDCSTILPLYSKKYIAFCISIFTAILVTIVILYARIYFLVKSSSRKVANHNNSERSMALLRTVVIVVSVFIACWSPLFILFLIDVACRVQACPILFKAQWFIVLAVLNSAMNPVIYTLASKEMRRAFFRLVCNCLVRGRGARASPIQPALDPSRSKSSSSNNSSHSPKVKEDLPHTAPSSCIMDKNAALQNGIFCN

Compound: CC(C)c1ccc(NC(=O)NC2CCCCC2)cc1
- activation [1]: 0% (inactive)

Compound: Cc1ccc2nc(NC(=O)C3CCN(S(=O)(=O)c4ccc5c(c4)oc(=O)n5C)CC3)sc2c1
- activation [1]: -0.9% (inactive)

Compound: O=C(O)CCCC(=O)Nc1ccccc1-n1ccnc1
- activation [1]: -0.2% (inactive)

Compound: CCCOc1cccc(C(=O)Nc2nnn(CCC)n2)c1
- activation [1]: 0% (inactive)

Compound: COc1ccc(-c2noc(COc3ccc(Cl)c(C)c3)n2)cc1
- activation [1]: -0.7% (inactive)

Compound: Cc1cc(C)nc(N(C#N)CC(=O)Nc2ccccc2)n1
- activation [1]: -0.7% (inactive)

Compound: Cc1nn(-c2cc(Cl)ccc2N)c(=O)c2ccccc12
- activation [1]: -1.6% (inactive)

Compound: CCOCC(=O)NCc1ccc2c(c1)cc(C)n2C
- activation [1]: -0.3% (inactive)

Compound: CN(CC(=O)NC1CCCCC1)S(=O)(=O)c1cccc2cccnc12
- activation [1]: -1.1% (inactive)

Compound: COc1ccc(S(=O)(=O)N2CCC(C(=O)N3CCOCC3)CC2)cc1OC
- activation [1]: -0.8% (inactive)

Compound: Cc1ccn2cc(C(=O)NC3CCN(Cc4ccccc4)CC3)nc2c1
- activation [1]: -0.2% (inactive)

Compound: CC(=O)N1CCN(C(=O)Nc2cccc(C(F)(F)F)c2)CC1
- activation [1]: -0.4% (inactive)

Compound: O=C(Nc1nccs1)C1CCCN1S(=O)(=O)c1cccc2cccnc12 (centres undefined)
- activation [1]: -0.3% (inactive)

Compound: Cc1cccc2c1N(CC(=O)OC(C)C)C(=O)C2=O
- activation [1]: -0.6% (inactive)

Compound: COc1ccccc1Nc1ncnc2c1oc1ccccc12
- activation [1]: -1% (inactive)

Compound: Cc1cnc(NC(=O)CSc2nnc(-c3ccc(Cl)cc3Cl)n2N)s1
- activation [1]: -0.7% (inactive)

Compound: CC12CN3CC(C)(CN(C1)C3c1ccc(Cl)cc1Cl)C2=O (centres undefined)
- activation [1]: -0.5% (inactive)

Compound: CC(=O)Nc1ccc(NS(=O)(=O)c2cc(C)sc2C)cc1
- activation [1]: -0.3% (inactive)

Compound: Cc1ccc(S(=O)(=O)N2CCC(N3CCCCCC3)CC2)cc1
- activation [1]: -2.7% (inactive)

Compound: CC1COC2C(O1)N(S(C)(=O)=O)CCN2S(C)(=O)=O (centres undefined)
- activation [1]: -1.9% (inactive)

Compound: CCOc1ccc(C2C(C(=O)O)c3ccccc3C(=O)N2CCN2CCOCC2)cc1 (centres undefined)
- activation [1]: -0.7% (inactive)

Compound: CC(C)N(C(=O)Cn1c(SCC(=O)N2CCN(c3ccccc3)CC2)nc2ccccc21)C(C)C
- activation [1]: 0.4% (inactive)

Compound: CCn1c(SCC(=O)Nc2cccc(F)c2)nnc1-c1cc2cc(Br)ccc2o1
- activation [1]: 0.7% (inactive)

Compound: CC1CCN(C(=O)CSc2ccc3nnc(-c4cccc(F)c4)n3n2)CC1
- activation [1]: -0.5% (inactive)

Compound: CCOc1ccc(OCC)c(NC(=O)C(NS(=O)(=O)c2ccc3c(c2)oc(=O)n3C)C(C)C)c1 (centres undefined)
- activation [1]: 0.3% (inactive)

Compound: CC1CCN(Cc2nc3c(c(=O)n(C)c(=O)n3C)n2CCc2ccccc2)CC1
- activation [1]: -0.7% (inactive)

Compound: CCc1c(C)c2c(C)[nH]nc2oc1=O
- activation [1]: 0.6% (inactive)

Compound: CCCCC(=O)N(c1ccc(OC)cc1)C1C=CS(=O)(=O)C1 (centres undefined)
- activation [1]: -0.5% (inactive)

Compound: COc1ccc(-c2nc(CS(=O)CC(=O)NCc3cccnc3)c(C)o2)cc1OC (centres undefined)
- activation [1]: -0.9% (inactive)

Compound: CCn1c(SCC(=O)NCc2ccco2)nnc1-c1ccc(N)cc1
- activation [1]: 1.1% (inactive)

Compound: CCN(CC)S(=O)(=O)c1ccc2nc(COC(=O)c3n[nH]c4ccccc34)[nH]c2c1
- activation [1]: 0% (inactive)

Compound: C[N+](C)(C)CCOP(=O)([O-])OC[C@H](O)CO
- activation [1]: -3.9% (inactive)

Compound: c1ccc(Nc2n[nH]nc2-c2ccccc2)cc1
- activation [1]: -1.7% (inactive)

Compound: O=C(c1ccc(-n2cnnn2)cc1)N1CCN(C(c2ccccc2)c2ccccc2)CC1
- activation [1]: 0.7% (inactive)

Compound: O=C(NCc1cn2ccsc2n1)Nc1cccc(Cl)c1
- activation [1]: 1.1% (inactive)

Compound: Cc1cccc(CSc2nnc(Cn3c(=O)sc4ccccc43)n2C)c1
- activation [1]: -0.9% (inactive)

Compound: Cc1cc(C)cc(N(CC(=O)NCC2CCCO2)S(=O)(=O)c2c(C)noc2C)c1 (centres undefined)
- activation [1]: -0.2% (inactive)

Compound: CCOC(=O)c1ccc(-c2ccc(C(=O)Nc3cccnc3)o2)cc1
- activation [1]: 0.3% (inactive)

Compound: Cc1ccc(-c2noc(CCC(=O)Nc3ccccc3N3CCN(C)CC3)n2)cc1
- activation [1]: 0.8% (inactive)

Compound: CCN(CC)CCCN1C(=O)C(=O)/C(=C(/O)c2c(C)nc3ccccn23)C1c1ccc(C)o1 (centres undefined)
- activation [1]: 0.3% (inactive)

Compound: CNC(=O)Nc1cc(C(C)(C)C)no1
- activation [1]: -0.1% (inactive)

Compound: COc1ccc(CCn2c(-c3ccco3)nc3nc4ccccc4nc32)cc1OC
- activation [1]: -1.1% (inactive)

Compound: Cc1ccc(-c2c3c(=O)n(C)c(=O)n(C)c3cn2-c2ccccc2O)cc1
- activation [1]: 0.1% (inactive)

Compound: COc1cccc(-n2c(Cc3cc(=O)[nH]c(=O)[nH]3)nnc2SCC(=O)Nc2ccccc2)c1
- activation [1]: 0.3% (inactive)

Compound: Cc1cccc(NC(=O)COc2ccc(Br)cc2C)n1
- activation [1]: -1% (inactive)

Compound: Cc1cc(/C=N/n2cnnc2)c(C)n1-c1ccc2ncccc2c1
- activation [1]: 0.1% (inactive)

Compound: CCOCCCNC(=O)Cc1cc(=O)[nH]c(=O)[nH]1
- activation [1]: 0.5% (inactive)

Compound: O=S(=O)(Nc1ccccc1N1CCOCC1)c1ccc(Cl)s1
- activation [1]: 0.7% (inactive)

Compound: O=c1cc(Cn2nnc(-c3ccc(Cl)cc3)n2)nc2sccn12
- activation [1]: -0.5% (inactive)

Compound: O=C(CSc1nnc(-c2ccco2)n1-c1ccccc1)NCCc1ccccc1
- activation [1]: 0% (inactive)

Compound: COc1ccc(C(=O)c2oc3ccc(Br)cc3c2NC(C)=O)cc1
- activation [1]: -0.9% (inactive)

Compound: Cc1cc(C)c(NC(=O)CS(=O)CC(=O)Nc2cccnc2)c(C)c1 (centres undefined)
- activation [1]: 0.3% (inactive)

Compound: COc1ccc(-n2nnc3c(=O)n(CC(=O)N4CCC(Cc5ccccc5)CC4)cnc32)cc1
- activation [1]: -0.4% (inactive)

Compound: Cc1ccc(C(=O)N(CN2CCCC2=O)c2ccc(F)cc2)cc1
- activation [1]: -1.3% (inactive)

Compound: CC1CC(C)CN(CC(=O)Nc2ccc(S(N)(=O)=O)cc2)C1 (centres undefined)
- activation [1]: -0.9% (inactive)

Compound: CN(C)c1nc2n(c(=O)n1)CCO2
- activation [1]: 0.6% (inactive)

Compound: c1ccc2c(c1)OCC(c1nn3cnnc3s1)O2 (centres undefined)
- activation [1]: -0.3% (inactive)

Compound: Cc1ccc(C(c2sc3nc(C)nn3c2O)N2CCN(c3ccc(F)cc3)CC2)cc1 (centres undefined)
- activation [1]: 0.6% (inactive)

Compound: CC(C)(C)Oc1ncc(Br)c(OC(C)(C)C)n1
- activation [1]: -0.4% (inactive)

Compound: N#Cc1c(N)n(CCOC(=O)c2ccc(Cl)cc2)c2nc3ccccc3nc12
- activation [1]: 2.5% (inactive)

Compound: COc1ccc(C(C)=O)cc1COC(=O)Cn1cnc2ccccc2c1=O
- activation [1]: 0.7% (inactive)

Compound: Cc1cc(C(F)(F)F)nn1CC(=O)N1CCCC1
- activation [1]: -0.4% (inactive)

Compound: CCCc1[nH]nc2c1C(c1ccc(OC)c(Cn3nc(C)c(Br)c3C)c1)C(C#N)=C(N)O2 (centres undefined)
- activation [1]: -0.7% (inactive)

Compound: O=C(CN1CCOc2ccccc21)N1CCC(Cc2ccccc2)CC1
- activation [1]: -0.9% (inactive)

Compound: Cc1cc(=O)[nH]c(SCC(N)=O)c1C#N
- activation [1]: -1% (inactive)

Compound: CCc1nc2ccccc2n(CCOCCOCCn2c(=O)c(CC)nc3ccccc32)c1=O
- activation [1]: 1.3% (inactive)

Compound: O=C(CC1OC(=O)c2ccccc21)NC1CCCCC1 (centres undefined)
- activation [1]: -0.8% (inactive)

Compound: O=C(O)CCN1C(=O)CC2(CCCCC2)C1=O
- activation [1]: -0.4% (inactive)

Compound: CCn1cc(NC(=O)Nc2ccc(OC)c(OC)c2)c(C(N)=O)n1
- activation [1]: -0.9% (inactive)

Compound: C=CCn1c(=O)c2ccccc2n2c(SCC(=O)N3CCCc4ccccc43)nnc12
- activation [1]: -2.3% (inactive)

Compound: OC(COc1ccc2ccccc2c1)CN1CCOCC1 (centres undefined)
- activation [1]: 0.6% (inactive)

Compound: Cc1ccc2nc(-c3ccccc3)cc(C(=O)O)c2c1
- activation [1]: 0.7% (inactive)

Compound: Cc1cccc(NC(=O)C2CCCN2S(=O)(=O)c2ccc(F)cc2)c1C (centres undefined)
- activation [1]: -1.1% (inactive)

Compound: Cc1nc(Nc2ccc3c(c2)OCCO3)c2nnn(Cc3ccccc3Cl)c2n1
- activation [1]: -1.2% (inactive)

Compound: COc1ccccc1N=C1SC(C)CN1C(=O)C1CCC1 (centres undefined)
- activation [1]: 0.5% (inactive)

Compound: O=S(=O)(NCc1ccccn1)c1ccc(F)cc1
- activation [1]: -1.2% (inactive)

Compound: Cc1cc(C)n(-c2nc(SCC(=O)N3CCCC3)c3c4c(sc3n2)CCCC4)n1
- activation [1]: 0% (inactive)

Compound: COCCNc1nc(-n2nc(C)cc2C)nc2sc3c(c12)CCCC3
- activation (S1P3 NFAT-BLA reporter cells, agonism, FRET ratio; at 4.5 µM; stronger effect = higher value; relative to 1 µM S1P, basal subtracted): 18.4% (active)
- activation (S1P3 NFAT-BLA reporter cells, agonism, FRET ratio; measured here: confirmation screen, triplicate average; at 4.5 µM; stronger effect = higher value; relative to 1 µM S1P, basal subtracted): 25.3%

Compound: COCCn1c(C)cc(C(=O)CSc2ncnc3sc4c(c23)CCC4)c1C
- activation [1]: -1% (inactive)

Compound: CC1=CC(C)(C)N(C(=O)CSc2nccn2C)c2cc(C)ccc21
- activation [1]: 0.7% (inactive)

Compound: O=C(CCSCCc1ccccn1)Nc1nccs1
- activation [1]: -0.7% (inactive)

Compound: COc1ccc(-c2nnc(SCC(=O)NC3CCCCC3)o2)cc1OC
- activation [1]: -0.8% (inactive)

Compound: CCOC(=O)Cn1c(=O)oc2cc(S(=O)(=O)N(C)Cc3ccco3)ccc21
- activation [1]: 0.3% (inactive)

Compound: O=C(CN1C(=O)C2C3C=CC(C3)C2C1=O)NCCc1ccccc1Cl (centres undefined)
- activation [1]: 0.1% (inactive)

Compound: CCOC(=O)C(C)Oc1cccc2c(=O)n(CC(=O)N3CCc4ccccc43)ccc12 (centres undefined)
- activation [1]: -1.6% (inactive)

Compound: Cc1cc(Nc2cccc(C)c2C)n2ncnc2n1
- activation [1]: -1.3% (inactive)

Compound: COCCOC(=O)C1=C(C)NC(=O)NC1c1ccc(Cl)cc1 (centres undefined)
- activation [1]: -2.2% (inactive)

Compound: O=C(Cn1cnc2c(nnn2-c2ccccc2)c1=O)N1CCC(Cc2ccccc2)CC1
- activation [1]: -1.2% (inactive)

Compound: COC(=O)c1ccc(OC(=O)c2nn(C)cc2Cl)c(OC)c1
- activation [1]: -1% (inactive)

Compound: COc1ccc(-c2nnc(SC(=O)N3c4ccccc4Sc4ccccc43)o2)cc1
- activation [1]: -1.5% (inactive)

Compound: CC1(C)CCCC2=C1CC1C(=O)N(c3ccccc3)C(=O)C1C2 (centres undefined)
- activation [1]: -0.8% (inactive)

Compound: C=CCNC(=O)CCCOc1cccc(C)c1
- activation [1]: 0.2% (inactive)

Compound: O=C(CCOc1ccccc1)NCc1ccccc1
- activation [1]: 0.1% (inactive)

Compound: O=C(CCC(=O)OCC(F)(F)C(F)F)NCc1ccccc1
- activation [1]: -0.2% (inactive)

Compound: COc1c(Br)cc2c(C)c(C(=O)N3CCOCC3)oc2c1Br
- activation [1]: 1.5% (inactive)

Compound: CCCN(CCC)C(=O)C1c2ccccc2Oc2ccccc21
- activation [1]: -1.3% (inactive)

Compound: COc1ccccc1CNC(=O)CCCNS(=O)(=O)c1cccc2nsnc12
- activation [1]: 1.2% (inactive)

Compound: COCCNC(=O)Cn1cc2c(n1)CCCCC2
- activation [1]: -0.2% (inactive)
